Reference: ChEMBL document CHEMBL1123934, “Indazoles as indole bioisosteres: synthesis and evaluation of the tropanyl ester and amide of indazole-3-carboxylate as antagonists at the serotonin 5HT3 receptor” (J Med Chem, 1987)

Legend:
Assay type in all cases: functional
[1] = target: T1, Serotonin 3 (5-HT3) receptor (Rattus norvegicus) (UniProt P35563+Q9JJ16); experiment: Selectivity ratio of peroral vs intravenous delivery
[2] = target: T1, Serotonin 3 (5-HT3) receptor (Rattus norvegicus); experiment: The compound was evaluated for the inhibition of the von Bezold-Jarisch reflex in rat administered intravenously
Procedure, shortened: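 Urethane-anesthetized rats; serotonin bolus 0.03 mg/kg iv (femoral vein) gives control reflex bradycardia. After heart rate returns to baseline (within 5 min), test compound iv as free base in dilute acid (≤1% HCl). Serotonin challenge repeated after 15 min. Percent inhibition of bradycardia at three doses, n ≥ 3 each. ED50 from mean values.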

[3] = target: T1, Serotonin 3 (5-HT3) receptor (Rattus norvegicus); experiment: The compound was evaluated for the inhibition of the von Bezold-Jarisch reflex in rat administered orally
Procedure, shortened: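 Overnight-fasted rats gavaged with compound (free base in ≤1% HCl, 5 mL/kg). Urethane anesthesia 45 min later. Serotonin bolus 0.03 mg/kg iv 15 min after anesthesia. Saline-dosed rats as controls. Percent inhibition of reflex bradycardia at three doses, n ≥ 3 each. ED50 from mean values.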

SMILES | Ratio [1] | ED50 [2] [mg/kg] | ED50 [3] [mg/kg]
CN1C2CCCC1CC(NC(=O)c1nn(C)c3ccccc13)C2 (stereo unspecified) | 15 |  | 
CN1[C@@H]2CC[C@H]1C[C@@H](OC(=O)c1c[nH]c3ccccc13)C2 | 50 | 0.004 | 0.2
CN1C2CCC1CC(NC(=O)c1c3ccccc3nn1C)C2 (stereo unspecified) |  | > 0.01 | 
CN1C2CCC1CC(OC(=O)c1[nH]nc3ccccc13)C2 (stereo unspecified) | 66 | 0.003 | 0.2
CN1C2CCC1CC(NC(=O)c1n[nH]c3ccccc13)C2 (stereo unspecified) | 10 | 0.002 | 0.02
